Screens deposited in PubChem by several laboratories.
WT yeast gro inh = growth inhibition of WT yeast, mitochondrial fusion screen; mitochondrial fusion phenotypic screen, WT strain; inhibition, % at 10 µM; 190,000 compounds, 2.1% hits; AID 1362; in the data active means inhibition above about 58%; tested in S. cerevisiae
RAM inhibit = blocks the yeast RAM network | S. cerevisiae dse1pr::URA3 reporter, 5-FOA growth OD615, 2 d; analog-sensitive cbk1-as2 kinase mutant strain | inhibition, % at 50 µM | 190,000 compounds, 1.8% hits | AID 868;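 active means inhibition above a set limit, 3 SD over mean compound inhibition, cut at about 8.4% in these data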;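 further: 0% = DMSO-only wells with no growth and 100% = 10 µM 1-NA-PP1 full growth; inhibition rescues growth on 5-FOA so higher OD means more RAM inhibition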
L major viab = inhibitors of Leishmania major promastigote growth; inhibition, % at 10 µM; 200,000 compounds, 9% hits; Leishmania major promastigotes, resazurin fluorescence viability; in the data active means inhibition above about 50%;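 further: promastigotes grown with compound for 44 hours at 28 °C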
ABCG2 block = human ABCG2 inhibition, ABCB1 as counter-screen. Q9UNQ0. IgMXP3 cells, JC-1 efflux, flow cytometry. inhibition, % at 6.6 µM. 190,000 compounds, 0.1% hits;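 active means inhibition above 80%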;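 further: 0% = DMSO and 100% = nicardipine control wells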
Target sequence (Q9UNQ0 whole entry, looked up): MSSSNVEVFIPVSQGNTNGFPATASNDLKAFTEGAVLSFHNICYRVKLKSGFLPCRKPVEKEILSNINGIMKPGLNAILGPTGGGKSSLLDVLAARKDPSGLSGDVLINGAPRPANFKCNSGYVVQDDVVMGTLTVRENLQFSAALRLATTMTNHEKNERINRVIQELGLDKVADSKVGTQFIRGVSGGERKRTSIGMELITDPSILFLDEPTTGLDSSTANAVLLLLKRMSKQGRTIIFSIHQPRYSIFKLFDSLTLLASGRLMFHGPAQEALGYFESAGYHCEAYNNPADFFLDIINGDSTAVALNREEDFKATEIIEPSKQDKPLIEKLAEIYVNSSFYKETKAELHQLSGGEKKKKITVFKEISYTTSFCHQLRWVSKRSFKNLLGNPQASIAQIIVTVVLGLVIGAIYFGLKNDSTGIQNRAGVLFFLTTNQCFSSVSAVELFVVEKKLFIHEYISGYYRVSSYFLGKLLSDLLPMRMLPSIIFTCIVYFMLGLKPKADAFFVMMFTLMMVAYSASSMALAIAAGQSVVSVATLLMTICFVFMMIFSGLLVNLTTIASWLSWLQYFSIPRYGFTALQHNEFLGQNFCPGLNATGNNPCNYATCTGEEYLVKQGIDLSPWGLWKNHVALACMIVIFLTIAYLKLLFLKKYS
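Incubation: cells with compound and JC-1, 10 min at 25 °C, rotating, no wash / Test system: IgMXP3 (ABCG2) plus far-red-tagged CCRF-Adr (ABCB1) cells / Compound dosing: one concentration, 6.6 µM final / Also added: JC-1 fluorescent substrate / Evaluation: efflux inhibition in percent versus controls / Detection: flow cytometry, 530 nm JC-1 signal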
ABCB1 inh = inhibitors of human ABCB1 transporter, ABCG2 counter-screen; P08183; AID 1326; 190,000 compounds, 0.067% hits; CCRF-Adr cells, JC-1 efflux, flow cytometry; inhibition, % at 6.6 µM; in the data active means inhibition above about 40%;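 further: 0% = vehicle and 100% = reference inhibitor; higher value means more JC-1 retained so stronger ABCB1 efflux block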
L major 1uM = blocks Leishmania major promastigote growth at 1 uM, repeat screen; inhibition, % at 1 µM; 1,100 compounds, 13% hits; shares compounds with L major viab; L. major promastigote growth, resazurin fluorescence, 48 h; AID 1258;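 active means inhibition above about 50% in both repeat tests, limit read from the data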
An asterisk follows results filed as active. Only some compounds are listed: those with a hit (about 12% of all), similar ones and a draw of the others.

Cc1ccc(SCC(=O)Nc2ccc(N3CCN(C)CC3)c(F)c2)cc1 was read as WT yeast gro inh 19.3, RAM inhibit 0.4, L major viab 100.1*, ABCG2 block 0.8, ABCB1 inh 0.2 and L major 1uM 2.0.
Screening O=C(Nc1nccs1)C1CCCN1S(=O)(=O)c1ccc(Cl)cc1 (stereo not drawn) returned WT yeast gro inh 9.1, RAM inhibit 0.0, L major viab 2.6, ABCG2 block -3.7 and ABCB1 inh -2.0.
CCCn1c(=O)c(C(=O)NCc2ccncc2)c(O)c2ccccc21 was read as WT yeast gro inh 12.7, RAM inhibit -0.6, L major viab 1.1, ABCG2 block -0.3 and ABCB1 inh -0.3.
Screening O=C(NCc1n[nH]c(=S)n1-c1ccc(Br)cc1)c1cccs1 returned WT yeast gro inh -7.6, RAM inhibit 0.2, L major viab -8.6, ABCG2 block 0.2 and ABCB1 inh -0.1.
Cc1nccc(-c2ccc(-n3cnc4ccccc43)cc2)n1 was read as WT yeast gro inh 6.8, RAM inhibit 1.9, L major viab 62.4* and L major 1uM -9.9.
O=C1NCN(c2ccccc2)C12CCN(c1nnnn1-c1ccccc1)CC2 was read as WT yeast gro inh -4.8, RAM inhibit 0.5, L major viab 80.8*, ABCG2 block 0.3, ABCB1 inh 0.3 and L major 1uM -16.9.
Screening CCOc1ccc(NC(=O)c2cn(-c3ccc(OCC)cc3)c(=O)c3cc(OC)c(OC)cc23)cc1 returned WT yeast gro inh 20.7, RAM inhibit 5.6, L major viab 88.5*, ABCG2 block 5.6, ABCB1 inh 1.6 and L major 1uM -9.0.
Screening CCC(CC)C(=O)Nc1cccc(C(=O)c2ccccc2)c1 returned WT yeast gro inh -6.6, RAM inhibit 0.7, L major viab 6.7, ABCG2 block 5.3 and ABCB1 inh 1.0.
CCc1ccc(S(=O)(=O)NCc2csc(-c3ccccc3)n2)s1 was read as WT yeast gro inh 23.0, RAM inhibit 6.5, L major viab -0.3, ABCG2 block 0.9 and ABCB1 inh 0.4.
`CCC(C)NCCOc1ccc(Br)cc1` (stereo not drawn) gave WT yeast gro inh 1.9, RAM inhibit -0.5, L major viab 82.3*, ABCG2 block -4.1, ABCB1 inh -0.4 and L major 1uM -7.3.
`CCCCCCCCC/C(=N\O)c1ccccn1` gave WT yeast gro inh 73.7*, RAM inhibit -1.9, L major viab 87.5*, ABCG2 block 1.2, ABCB1 inh 0.2 and L major 1uM 4.8.
c1ccc(C(c2ccccc2)c2nc(-c3cccnc3)no2)cc1 was read as WT yeast gro inh 85.6*, RAM inhibit 1.0, L major viab 67.8*, ABCG2 block 27.1, ABCB1 inh -0.4 and L major 1uM -10.4.
COc1ccc(C(=O)O/N=C(\N)Cc2ccc(Cl)cc2)cc1OC was read as WT yeast gro inh 6.7, RAM inhibit -0.7, L major viab 65.7*, ABCG2 block 1.1, ABCB1 inh 0.1 and L major 1uM -3.6.
COc1ccc(CCN2C(=O)CC(NNC(=O)c3cccc(O)c3)C2=O)cc1 (stereo not drawn) was read as WT yeast gro inh -21.7, RAM inhibit 1.3, L major viab 43.5, ABCG2 block 2.4 and ABCB1 inh -0.7.
For COc1cccc(N2CCN(C(=O)c3ccc(N4C(=O)NC5CC4(C)Oc4ccccc45)cc3)CC2)c1 (stereo not drawn) the results were WT yeast gro inh 7.4, RAM inhibit 0.1, L major viab 72.8*, ABCG2 block -1.2, ABCB1 inh -0.6 and L major 1uM -10.3.
Cc1n(-c2ccccc2)c2ccc(Cl)cc2[n+]1CCO was read as WT yeast gro inh 13.0, RAM inhibit 0.9, L major viab -3.7, ABCG2 block 3.3 and ABCB1 inh 0.6.
Screening CC(C)NCC(O)COCCOc1ccc(C(C)(C)C)cc1 (stereo not drawn) returned WT yeast gro inh -5.0, RAM inhibit -0.6, L major viab 22.6, ABCG2 block -11.7 and ABCB1 inh 0.2.
`N#Cc1ccc(NC(=S)Nc2ccccc2)cc1` gave WT yeast gro inh 19.0, RAM inhibit 0.0, L major viab 62.1*, ABCG2 block 4.4, ABCB1 inh 0.0 and L major 1uM 0.2.
`C1=CN2CCC1C(c1ccccc1)C2` (stereo not drawn) gave WT yeast gro inh 4.2, RAM inhibit 1.0, L major viab 79.1*, ABCG2 block 0.1, ABCB1 inh 0.1 and L major 1uM -11.9.
Screening CCNC(=S)N1CCN(C(=O)C(Cc2ccccc2)NC(C)=O)CC1 (stereo not drawn) returned WT yeast gro inh 6.7, RAM inhibit -0.4, L major viab -3.0, ABCG2 block 3.1 and ABCB1 inh 0.9.
For COC(=O)c1ccc(-c2ccc(CNCC(O)c3ccccc3)o2)cc1 (stereo not drawn) the results were WT yeast gro inh 9.7, RAM inhibit 2.4, L major viab 99.1*, ABCG2 block 1.9, ABCB1 inh 1.4 and L major 1uM 55.3*.
`COc1ccc(C(=O)NCc2nnc(SCC(=O)N3CCCc4ccccc43)o2)cc1OC` gave WT yeast gro inh -11.7, RAM inhibit 0.7, L major viab -1.4, ABCG2 block 1.7 and ABCB1 inh 0.7.
CCN(CC)S(=O)(=O)c1ccc2oc(C(=O)N3CCCCCC3)c(C)c2c1 was read as WT yeast gro inh -7.2, RAM inhibit -0.5, L major viab 6.4, ABCG2 block 4.8 and ABCB1 inh 1.4.
For Fc1ccc(Sc2ccccc2CNC2=NCCN2)cc1 the results were WT yeast gro inh 79.5*, RAM inhibit 1.0, L major viab 99.6*, ABCG2 block 0.1, ABCB1 inh 0.0 and L major 1uM -9.0.
`S=c1[nH]nc(-c2cc(-c3ccco3)[nH]n2)n1-c1cccc2ccccc12` gave WT yeast gro inh -18.6, RAM inhibit 1.5, L major viab 97.7*, ABCG2 block 18.7, ABCB1 inh -1.8 and L major 1uM 1.9.
CCOC(=O)c1c(NC(=O)c2ccc(S(=O)(=O)N3CCOCC3)cc2)sc2c1CCN(C)C2 was read as WT yeast gro inh 0.6, RAM inhibit 0.4, L major viab 68.3*, ABCG2 block 1.0, ABCB1 inh 0.3 and L major 1uM -15.7.
`Cc1noc(/C=C/c2ccco2)c1S(=O)(=O)N1CCC(C(=O)N2c3ccccc3CC2C)CC1` (stereo not drawn) gave WT yeast gro inh 10.1, RAM inhibit 4.0, L major viab 42.8, ABCG2 block 7.8 and ABCB1 inh 2.4.
For COc1cc(CNCCO)ccc1OC1CCCC1 the results were WT yeast gro inh 13.4, RAM inhibit 2.5, L major viab 36.4, ABCG2 block -0.8 and ABCB1 inh -0.1.
For Nc1nnc(-c2cn(-c3ccccc3)nc2-c2ccccc2)o1 the results were WT yeast gro inh -4.2, RAM inhibit 1.4, L major viab 55.5*, ABCG2 block 13.5, ABCB1 inh 1.0 and L major 1uM -15.8.
`O=C(CCn1c(=O)[nH]c2ccsc2c1=O)Nc1ccc(F)c(F)c1` gave WT yeast gro inh 1.8, RAM inhibit 1.6, L major viab 9.2, ABCG2 block 4.5 and ABCB1 inh 0.2.
